The source of these data is ChEMBL document CHEMBL1938298, “Synthesis and characterization of [¹²⁵I]2-iodo N-[(S)-{(S)-1-methylpiperidin-2-yl}(phenyl)methyl]3-trifluoromethyl-benzamide as novel imaging probe for glycine transporter 1” (Bioorg Med Chem, 2011).

Molecules are shown by their SMILES. The source made the active and inactive calls. The rule behind the calls is not given here.

The target in series [1] is T1, Sodium- and chloride-dependent glycine transporter 1 (Rattus norvegicus) (UniProt P28572).
T1 sequence (whole entry): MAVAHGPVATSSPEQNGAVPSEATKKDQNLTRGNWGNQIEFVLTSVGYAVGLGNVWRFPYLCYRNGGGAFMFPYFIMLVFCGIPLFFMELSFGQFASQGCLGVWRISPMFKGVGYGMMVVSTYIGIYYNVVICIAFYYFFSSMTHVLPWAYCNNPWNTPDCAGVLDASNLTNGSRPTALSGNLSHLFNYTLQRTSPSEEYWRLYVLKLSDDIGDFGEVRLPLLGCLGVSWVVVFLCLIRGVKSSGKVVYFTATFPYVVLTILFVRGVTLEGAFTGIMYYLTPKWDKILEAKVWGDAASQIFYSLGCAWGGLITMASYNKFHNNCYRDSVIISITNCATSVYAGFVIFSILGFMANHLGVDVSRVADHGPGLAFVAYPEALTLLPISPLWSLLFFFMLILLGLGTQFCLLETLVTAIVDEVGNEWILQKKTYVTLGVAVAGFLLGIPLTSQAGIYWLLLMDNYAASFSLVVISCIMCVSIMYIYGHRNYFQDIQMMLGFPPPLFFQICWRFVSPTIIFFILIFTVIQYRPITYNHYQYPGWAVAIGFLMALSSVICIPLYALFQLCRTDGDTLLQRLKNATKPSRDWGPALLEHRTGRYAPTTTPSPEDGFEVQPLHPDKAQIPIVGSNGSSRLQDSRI
In words: Binding affinity to GlyT1 in rat brain striatum at 0.03 to 0.04 nM preincubated for 20 mins in binding buffer before compound addition measured after 30 mins by autoradiography in presence of 0.01 mM NMDA receptor glycine site antagonist L-701,324 relative to control. The format is tissue-based. The conditions noted are these: tested as the 125I-labelled form.

Series [2] deals with T1, Sodium- and chloride-dependent glycine transporter 1 (Rattus norvegicus). In words: Binding affinity to GlyT1 in rat brain corpus callosum at 0.03 to 0.04 nM preincubated for 20 mins in binding buffer before compound addition measured after 30 mins by autoradiography in presence of 0.01 mM GlyT1 inhibitor HPCP relative to control. The format is tissue-based. As to conditions: tested as the 125I-labelled form. A digest of the protocol: (§1)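 Rat brain sagittal sections (20 µm) preincubated 20 min at 25 °C in Tris-HCl buffer pH 7.5 (NaCl, KCl, MgCl2, CaCl2), then 30 min at 25 °C with [125I] tracer (100 kBq, 0.03–0.04 nM) plus competitor (10 µM; glycine 1 or 10 mM). Cold washes, imaging plate 3 days, ROI PSL minus background per mm². % control from ≥triplicate slices, three rats.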

For series [3] the target is unchanged. In words: Binding affinity to GlyT1 in rat brain corpus callosum at 0.03 to 0.04 nM preincubated for 20 mins in binding buffer before compound addition measured after 30 mins by autoradiography in presence of 0.01 mM GlyT1 inhibitor SSR504734 relative to control. The format is tissue-based. As to conditions: tested as the 125I-labelled form. A digest of the protocol: as §1

Series [4] relates to Mus musculus. In words: In vivo binding affinity to GlyT1 in ddY mouse brain cerebral cortex at 200 kBq, iv after 60 mins by autoradiography relative to control. It counts as functional, organism-based. As to conditions: tested as the 125I-labelled form. In a few lines:
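Ex vivo autoradiography in mice given 200 kBq [125I]tracer i.v. and killed at 60 min. Brains were removed, frozen on dry ice and cut into 20 µm sagittal cryosections, which were exposed to an imaging plate for 7 days. Regional signal was quantified as PSL/mm² (n = 5) and compared to control by Kruskal–Wallis with Dunn's post-test.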

Series [5] has as its target T1, Sodium- and chloride-dependent glycine transporter 1 (Rattus norvegicus). Kind of series: Binding affinity to GlyT1 in rat brain hippocampus at 0.03 to 0.04 nM preincubated for 20 mins in binding buffer before compound addition measured after 30 mins by autoradiography in presence of 0.01 mM NMDA receptor glycine site antagonist L-701,324 relative to control. It counts as tissue-based. The conditions noted are these: tested as the 125I-labelled form. In a few lines:
as §1

For series [6] the target is unchanged. Kind of series: Binding affinity to GlyT1 in rat brain corpus callosum at 0.03 to 0.04 nM preincubated for 20 mins in binding buffer before compound addition measured after 30 mins by autoradiography relative to control. As to conditions: tested as the 125I-labelled form. It counts as tissue-based. A digest of the protocol:
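Rat brain sagittal sections (20 µm), 20 min preincubation at 25 °C in Tris-HCl pH 7.5 binding buffer, then [125I] tracer (100 kBq, 0.03–0.04 nM) for 30 min at 25 °C. Nonspecific binding taken with 10 µM unlabeled ligand. Imaging-plate read-out as (PSL−BG)/mm². Mean ± SD, n = 4–5 from at least three rats; Mann–Whitney U-test.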

For series [7] the target is unchanged. Kind of series: Binding affinity to GlyT1 in rat brain cerebellum at 0.03 to 0.04 nM preincubated for 20 mins in binding buffer before compound addition measured after 30 mins by autoradiography in presence of 0.01 mM GlyT1 inhibitor ALX5407 relative to control. It counts as tissue-based. As to conditions: tested as the 125I-labelled form. A digest of the protocol:
as §1

Series [8] shares this target. Kind of series: Binding affinity to GlyT1 in rat brain cerebellum at 0.03 to 0.04 nM preincubated for 20 mins in binding buffer before compound addition measured after 30 mins by autoradiography in presence of 0.01 mM GlyT1 inhibitor SSR504734 relative to control. The format is tissue-based. The conditions noted are these: tested as the 125I-labelled form. A digest of the protocol: as §1

A short description of series [9]: Metabolic stability in ddY mouse brain assessed as compound remaining at 185 kBq after 5 mins by radio-TLC. The format is ADME, tissue-based. The conditions noted are these: read-out: Stability.
In series [10] the test system is Mus musculus. Kind of series: In vivo binding affinity to GlyT1 in ddY mouse brain thalamus at 33.3 kBq, iv after 60 mins in presence of N-Me-SSR504734 2 mg/kg, iv administered 15 mins prior to compound administration relative to control. It counts as functional.
In series [11] the test system is Mus musculus. In words: In vivo binding affinity to GlyT1 in ddY mouse brain medullary region at 33.3 kBq, iv after 30 mins in presence of N-Me-SSR504734 2 mg/kg, iv administered 15 mins prior to compound administration relative to control. It counts as functional, Medulla of organ. In a few lines:
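Male ddY mice (6 W, 30–35 g) were given [125I]5 (ca. 33.3 kBq, 0.1 mL) iv via tail vein. Blocker (2 mg/kg in 30% DMSO/saline) was given iv 15 min before the tracer. Mice were killed 30 or 60 min after injection and the brain regions were dissected and weighed. Gamma counting gave % dose/g, compared with control; n = 5–6.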

Series [12] relates to Mus musculus. In words: In vivo binding affinity to GlyT1 in ddY mouse brain thalamus at 33.3 kBq, iv after 30 mins in presence of N-Me-SSR504734 2 mg/kg, iv administered 15 mins prior to compound administration relative to control. It counts as functional.
Series [13] deals with Stomach. In words: Drug uptake in ddY mouse stomach at 11.1 kBq, iv after 15 min by gamma counting. The format is ADME, organism-based. As to conditions: in vivo. A digest of the protocol:
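Male ddY mice (6 weeks, 30–35 g) were given about 11.1 kBq of [125I]tracer in 0.1 mL i.v. via the tail vein. At each time point the animals were killed and organs dissected, weighed and gamma-counted. Uptake is expressed as % injected dose per gram of tissue, mean ± SD, n = 5–6.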

As to `CN1CCCC[C@H]1[C@@H](NC(=O)c1cccc(C(F)(F)F)c1I)c1ccccc1`, the Activity in [1] worked out at 96.8%; in series [2], 19.7%; in [3] it was 21.8%; in series [5], 90.9%; in series [7], 43.1%; in series [8], 27.7%. For the same compound, the outcome in [4] was inactive. Further, in series [6], the result was Active.
Take `CN1CCCC[C@H]1[C@@H](NC(=O)c1cccc(C(F)(F)F)c1[125I])c1ccccc1`: the remaining at 5 min in series [9] was 92%. Also, the Activity in [10] was found to be 56%; in [11], 59%; in [12] it was 56%. In addition, the Drug uptake in series [13] stood at 5.22 % ID/g.
